Converted amounts (≈) assume the structure as drawn.
What was measured:
Escherichia coli [1] = experiment: Antimicrobial activity against Escherichia coli 1949820 B-N isolated from patient with pyelonephritis assessed as >3-log reduction in urinary bacterial titer after 24 hrs; type: functional, Urine
Summary of the method: (§1)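 Urine was collected on day 3 of i.v. therapy (steady state) over 4-h intervals from infusion start (0–4 to 20–24 h), stored at –80°C and sterile filtered. It was serially diluted twofold (1:0 up to 1:131,072) in the patient's own pre-dose drug-free urine. Microdilution used a final inoculum of 1.0 x 10^6 to 9.5 x 10^6 CFU/ml, incubated 18 h at 37°C in air. 10 µl was subcultured onto 5% blood Columbia agar for 24 h at 37°C. The bactericidal endpoint was >99.9% (>3-log) kill, reported as a reciprocal titer.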

Pseudomonas aeruginosa [2] = experiment: Antimicrobial activity against Pseudomonas aeruginosa 1134642 isolated from patient with pyelonephritis assessed as >3-log reduction in urinary bacterial titer after 24 hrs; type: functional, Urine
Summary of the method: (§2)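 Patient urine was collected on day 3 of i.v. therapy (steady state) over 4-h intervals after infusion start, stored at –80°C, and sterile filtered. It was twofold serially diluted (1:0 to 1:131,072) in the patient's own pre-dose drug-free urine, inoculated to 1.0 x 10^6–9.5 x 10^6 CFU/ml, and incubated for 18 h at 37°C. Subcultures were grown on blood agar for 24 h. The UBT is the reciprocal of the highest dilution giving >99.9% kill.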

Pseudomonas aeruginosa [3] = experiment: Antimicrobial activity against Pseudomonas aeruginosa […] assessed as >3-log reduction in urinary bacterial titer after 24 hrs; type: functional, Urine; summary of the method: as §2
Escherichia coli [4] = experiment: Antimicrobial activity against Escherichia coli 1949820 B-N isolated from patient with pyelonephritis assessed as >3-log reduction in urinary bacterial titer after 20 hrs; type: functional, Urine; summary of the method: as §1
Escherichia coli [5] = experiment: Antimicrobial activity against Escherichia coli 1135121 isolated from patient with pyelonephritis assessed as >3-log reduction in urinary bacterial titer after 20 hrs; type: functional, Urine
Summary of the method: (§3)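 Urine was collected before dosing and on day 3 of i.v. therapy (steady state), in 4-h intervals from infusion start (0–4 to 20–24 h), stored at −80°C and sterile filtered. It was serially diluted twofold (1:0 to 1:131,072) in the patient's drug-free pre-dose urine. Microdilution used an inoculum of 1.0 x 10^6–9.5 x 10^6 CFU/ml, incubated 18 h at 37°C, then subcultured 24 h on blood agar. The endpoint was >99.9% kill, reported as reciprocal titer.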

Pseudomonas aeruginosa [6] = experiment: Antimicrobial activity against Pseudomonas aeruginosa […] assessed as >3-log reduction in urinary bacterial titer after 20 hrs; type: functional, Urine; summary of the method: as §2
Enterococcus faecalis [7] = experiment: Antimicrobial activity against Enterococcus faecalis 1780065 B-B isolated from patient with pyelonephritis assessed as >3-log reduction in urinary bacterial titer after 16 hrs; type: functional, Urine; summary of the method: as §3
Pseudomonas aeruginosa [8] = experiment: Antimicrobial activity against Pseudomonas aeruginosa 1134642 isolated from patient with pyelonephritis assessed as >3-log reduction in urinary bacterial titer after 16 hrs; type: functional, Urine; summary of the method: as §2
Escherichia coli [9] = experiment: Antimicrobial activity against Escherichia coli 1135121 isolated from patient with pyelonephritis assessed as >3-log reduction in urinary bacterial titer after 16 hrs; type: functional, Urine; summary of the method: as §3
Enterococcus faecalis [10] = experiment: Antimicrobial activity against Enterococcus faecalis 1780065 B-B isolated from patient with pyelonephritis assessed as >3-log reduction in urinary bacterial titer after 12 hrs; type: functional, Urine; summary of the method: as §3
Escherichia coli [11] = experiment: Antimicrobial activity against Escherichia coli 1949821 B-M isolated from patient with pyelonephritis assessed as >3-log reduction in urinary bacterial titer after 8 hrs; type: functional, Urine; summary of the method: as §2
Escherichia coli [12] = experiment: Antimicrobial activity against Escherichia coli 1949820 B-N isolated from patient with pyelonephritis assessed as >3-log reduction in urinary bacterial titer after 8 hrs; type: functional, Urine; summary of the method: as §1
Staphylococcus aureus [13] = experiment: Antimicrobial activity against Staphylococcus aureus 1134684 isolated from patient with pyelonephritis assessed as >3-log reduction in urinary bacterial titer after 8 hrs; type: functional, Urine; summary of the method: as §2
Pseudomonas aeruginosa [14] = experiment: Antimicrobial activity against Pseudomonas aeruginosa 1134642 isolated from patient with pyelonephritis assessed as >3-log reduction in urinary bacterial titer after 8 hrs; type: functional, Urine; summary of the method: as §2
Enterococcus faecalis [15] = experiment: Antimicrobial activity against Enterococcus faecalis 1780065 B-B isolated from patient with pyelonephritis assessed as >3-log reduction in urinary bacterial titer after 4 hrs; type: functional, Urine; summary of the method: as §3
Escherichia coli [16] = experiment: Antimicrobial activity against Escherichia coli 1949820 B-N isolated from patient with pyelonephritis assessed as >3-log reduction in urinary bacterial titer after 4 hrs; type: functional, Urine; summary of the method: as §1
Staphylococcus aureus [17] = experiment: Antimicrobial activity against Staphylococcus aureus 1134684 isolated from patient with pyelonephritis assessed as >3-log reduction in urinary bacterial titer after 4 hrs; type: functional, Urine; summary of the method: as §2
Escherichia coli [18] = experiment: Antimicrobial activity against Escherichia coli 2062717 B-P isolated from patient with pyelonephritis assessed as >3-log reduction in urinary bacterial titer after 16 hrs; type: functional, Urine; summary of the method: as §2
Escherichia coli [19] = experiment: Antimicrobial activity against Escherichia coli 1780063 B-A isolated from patient with pyelonephritis assessed as >3-log reduction in urinary bacterial titer after 16 hrs; type: functional, Urine; summary of the method: as §3
Escherichia coli [20] = experiment: Antimicrobial activity against Escherichia coli 1889645 B-I isolated from patient with pyelonephritis assessed as >3-log reduction in urinary bacterial titer after 12 hrs; type: functional, Urine; summary of the method: as §1
Pseudomonas aeruginosa [21] = experiment: Antimicrobial activity against Pseudomonas aeruginosa 1134642 isolated from patient with pyelonephritis assessed as >3-log reduction in urinary bacterial titer after 4 hrs; type: functional, Urine; summary of the method: as §2
Escherichia coli [22] = experiment: Antimicrobial activity against Escherichia coli 1135121 isolated from patient with pyelonephritis assessed as >3-log reduction in urinary bacterial titer after 4 hrs; type: functional, Urine; summary of the method: as §3
[23] = test system: Staphylococcus epidermidis; experiment: Antimicrobial activity against Staphylococcus epidermidis 1949822 B-J isolated from patient with pyelonephritis by Etest; type: functional
Enterococcus faecalis [24] = experiment: Antimicrobial activity against Enterococcus faecalis 1780065 B-B isolated from patient with pyelonephritis by Etest; type: functional
Escherichia coli [25] = experiment: Antimicrobial activity against Escherichia coli 1949820 B-N isolated from patient with pyelonephritis by Etest; type: functional
Staphylococcus aureus [26] = experiment: Antimicrobial activity against Staphylococcus aureus 1134684 isolated from patient with pyelonephritis by Etest; type: functional
Pseudomonas aeruginosa [27] = experiment: Antimicrobial activity against Pseudomonas aeruginosa 1134642 isolated from patient with pyelonephritis by Etest; type: functional
Escherichia coli [28] = experiment: Antimicrobial activity against Escherichia coli 1135121 isolated from patient with pyelonephritis by Etest; type: functional
Escherichia coli [29] = experiment: Antimicrobial activity against Escherichia coli 2062717 B-P isolated from patient with pyelonephritis assessed as >3-log reduction in urinary bacterial titer after 8 hrs; type: functional, Urine
Escherichia coli [30] = experiment: Antimicrobial activity against Escherichia coli 1821385 B-C isolated from patient with pyelonephritis assessed as >3-log reduction in urinary bacterial titer after 8 hrs; type: functional, Urine; summary of the method: as §1
Escherichia coli [31] = experiment: Antimicrobial activity against Escherichia coli 2297257 B-W isolated from patient with pyelonephritis assessed as urinary bactericidal titer
Staphylococcus aureus [32] = experiment: Antimicrobial activity against Staphylococcus aureus 1889640 A-Z isolated from patient with pyelonephritis by Etest; type: functional
Escherichia coli [33] = experiment: Antimicrobial activity against Escherichia coli 1889647 B-H isolated from patient with pyelonephritis by Etest; type: functional
Serratia marcescens = experiment: Antimicrobial activity against Serratia marcescens 2297260 B-U isolated from patient with pyelonephritis assessed as >3-log reduction in urinary bacterial titer after 24 hrs; type: functional, Urine
Escherichia coli [34] = experiment: Antimicrobial activity against Escherichia coli 1780064 A-X isolated from patient with pyelonephritis assessed as >3-log reduction in urinary bacterial titer after 24 hrs; type: functional, Urine; summary of the method: as §1
Enterococcus faecalis [35] = experiment: Antimicrobial activity against Enterococcus faecalis 2297262-10 B-V isolated from patient with pyelonephritis assessed as >3-log reduction in urinary bacterial titer after 24 hrs; type: functional, Urine; summary of the method: as §3

SMILES | Time (Escherichia coli [1]) [h] | urinary bactericidal titer (Pseudomonas aeruginosa [2]) [reciprocal titer] | urinary bactericidal titer (Pseudomonas aeruginosa [3]) [reciprocal titer] | urinary bactericidal titer (Escherichia coli [5]) [titer] | urinary bactericidal titer (Pseudomonas aeruginosa [6]) [reciprocal titer] | Time (Enterococcus faecalis [7]) [h] | urinary bactericidal titer (Pseudomonas aeruginosa [8]) [reciprocal titer] | urinary bactericidal titer (Escherichia coli [9]) [reciprocal titer] | urinary bactericidal titer (Enterococcus faecalis [10]) [reciprocal titer] | urinary bactericidal titer (Escherichia coli [11]) [titer] | urinary bactericidal titer (Escherichia coli [12]) [titer] | urinary bactericidal titer (Staphylococcus aureus [13]) [reciprocal titer] | urinary bactericidal titer (Pseudomonas aeruginosa [14]) [reciprocal titer] | urinary bactericidal titer (Enterococcus faecalis [15]) [reciprocal titer] | urinary bactericidal titer (Escherichia coli [16]) [titer] | urinary bactericidal titer (Staphylococcus aureus [17]) [reciprocal titer] | urinary bactericidal titer (Pseudomonas aeruginosa [21]) [reciprocal titer] | urinary bactericidal titer (Escherichia coli [22]) [reciprocal titer] | MIC [23] [µg/mL] | MIC (Enterococcus faecalis [24]) [µg/mL] | further results
C[C@@H](O)[C@H]1C(=O)N2C(C(=O)O)=C(S[C@@H]3CN[C@H](CNS(N)(=O)=O)C3)[C@H](C)[C@H]12 [DORIPENEM] | 5120 | 1280 | 512 | 32800 | 4096 | 48 | 2048 | 8192 | 192 | 12300 | 12300 | 4 | 1024 | 128 | 32800 | 8 | 4096 | 49200 | > 32 | 4 (≈ 9.51 µM) | urinary bactericidal titer (Escherichia coli [4]): 32800; urinary bactericidal titer (Escherichia coli [18]): 512 reciprocal titer; urinary bactericidal titer (Escherichia coli [19]): 1024 reciprocal titer; urinary bactericidal titer (Escherichia coli [20]): 131000 reciprocal titer; MIC (Escherichia coli [25]): 0.03 µg/mL (≈ 0.0713 µM); MIC (Staphylococcus aureus [26]): 32 µg/mL (≈ 76.1 µM); MIC (Pseudomonas aeruginosa [27]): 2 µg/mL (≈ 4.76 µM); MIC (Escherichia coli [28]): ≤ 0.015 µg/mL; urinary bactericidal titer (Escherichia coli [29]): 1024 reciprocal titer; urinary bactericidal titer (Escherichia coli [30]): 256 reciprocal titer; urinary bactericidal titer (Escherichia coli [31]): 4096 reciprocal titer
C[C@H]1COc2c(N3CCN(C)CC3)c(F)cc3c(=O)c(C(=O)O)cn1c23.C[C@H]1COc2c(N3CCN(C)CC3)c(F)cc3c(=O)c(C(=O)O)cn1c23.O [LEVOFLOXACIN] | 0 | 0 | 4 | 3 | 6 | 16 | 1 | 2.5 | 16 | 128 | 2 | 4 | 2 | 32 | 4 | 8 | 2 | 8 | 8 | 1 | Time (Escherichia coli [4]): 1 h; MIC (Staphylococcus aureus [32]): 0.06 µg/mL; MIC (Escherichia coli [33]): < 0.03 µg/mL; MIC (Escherichia coli [25]): 8 µg/mL; MIC (Staphylococcus aureus [26]): 4 µg/mL; MIC (Pseudomonas aeruginosa [27]): 16 µg/mL; MIC (Escherichia coli [28]): 4 µg/mL; urinary bactericidal titer (Serratia marcescens): 32 reciprocal titer; urinary bactericidal titer (Escherichia coli [34]): 128 reciprocal titer; Time (Enterococcus faecalis [35]): 0 h

Source: ChEMBL document CHEMBL1649151, “Urinary bactericidal activity of Doripenem versus that of levofloxacin in patients with complicated urinary tract infections or pyelonephritis” (Antimicrob Agents Chemother, 2009)
